System: MS2 coat protein
Test: apparent Kd, MS2 coat protein; higher = weaker binding; RNA-MaP array; FMN 200 µM where present
Procedure, shortened: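 Designs were transcribed by stalled E. coli RNA polymerase on Illumina sequencing-chip clusters. They were titrated with SNAP-549-labelled MS2 coat protein from 0.7 or 1.5 nM, doubling to 3 µM, in 100 mM Tris-HCl pH 7.5, 80 mM KCl, 4 mM MgCl2, BSA, DTT, yeast tRNA and Tween-20, without and then with constant ligand. The apparent Kd is the median of filtered per-cluster fits after normalisation of green signal to red-channel RNA signal and control-cluster median Fmax.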

[1] = designed as: OFF switch for flavin mononucleotide, no ligand
[2] = ligand present: flavin mononucleotide, designed as: OFF switch for flavin mononucleotide
[3] = designed as: ON switch for flavin mononucleotide, no ligand
[4] = ligand present: flavin mononucleotide, designed as: ON switch for flavin mononucleotide

Row | Sequence | apparent Kd [1] | apparent Kd [2] | apparent Kd [3] | apparent Kd [4]
1 | GGUACUCAAAGAGUACGGAGUCGAACAUGAGGAUCACCCAUGUAGGAUAUGCUAAGCUUGAAGUUGCAGAAGGACAUGUGCAGC | 10.7 nM | 11.1 nM | – | –
2 | GGUACUCAAAGAGUACUUGGUCGAACAUGAGGAUCACCCAUGUAGGAUAUGCGAAGCAAGAAGUAGCAGAAGGACAUGUGCAGC | 14.8 nM | 43.7 nM | – | –
3 | GGUAGAAACAUUAACAUGAGGAUCACCCAUGUCAAAAGAAAUGAGGAUAUCGUAUACAAUGUAUAUGAGAAGGCAUGGUCUACC | – | – | 7.78 nM | 5.77 nM
4 | GGUAGAAACAUUAACAUGAGGAUCACCCAUGUCAAAAGAAAUGAGGAUAUCGUAUUCAAUGUAUAUGAGAAGGCAUGGUCUGCC | – | – | 15.7 nM | 10.7 nM
5 | GGUAUCUCCAGUGAGGAUAUGCGGCGUAGAACAUGAGGAUCACCCAUGUCCUUCGAAUGGGUUACGCAGAAGGCACUACGGUACC | – | – | 36.6 nM | 16.6 nM
6 | GGUCACGUAGGAUAUACCUGGGCCUCUGAAUUCGGCAAUUUACAUGAGGAUCACCCAUGUAGAAGGACGAUGGC | 120 nM | 97.6 nM | – | –
7 | GGUCCAAUAUGAGGAUAUAGCAUCGUAUAGAUGCUAGAAGGCGUGUCGGUAGACAUGAGGAUCACCCAUGUAUUACAAUGGACC | – | – | 114 nM | 32 nM
8 | GGUCCACAUGAGGAUCACCCAUGUCAGGAUAUAUACGGCACAAUAAUAAGUGCCGCCCAUAGAAGGGACGCUGG | 15.7 nM | 26.1 nM | – | –
9 | GGUCCAUUAUGAGGAUAUGGCACCUUAUUGGUGCCAGAAGGCAUGUCUAUAGACAUGAGGAUCACCCAUGUAAUAAAUUGGACC | – | – | 494 nM | 50.5 nM
10 | GGUCGAAAGUAAGGAUAUGCCUAGGAAACCUAGGCAGAAGGUACAUGAGGAUCACCCAUGUUAACGCAAAGCGAAUAAACGACC | 18.6 nM | 27.4 nM | – | –
11 | GGUCGUCACAUUAACAUGAGGAUCACCCAUGUCUCUUGACAUGAGGAUAUGGAUCCUAAUUGGAUCCAGAAGGCAUGGACGACC | – | – | 1030 nM | 96.5 nM
12 | GGUCUGAUAUGAGGAUAUGCUCAGGAAUACUGAGCAGAAGGCAUGUGAAUACAUGAGGAUCACCCAUGUGAUCAAUACAGACCA | – | – | 140 nM | 26 nM
13 | GGUGCAUAUGAGAAGGCGAUCAUGAAACAUGAUCGAGGAUAUCAUGUAAACAUGAGGAUCACCCAUGUAUGGGAAAAGUGCAUC | – | – | 85.4 nM | 10.7 nM
14 | GGUGCCAUGUAGAAGGCAGAUCUGAUUCAGAUCUGAGGAUAUACAUGAGGAUCACCCAUGUAAAGGCACCGCACGAGAGUGCAA | 6.51 nM | 8.81 nM | – | –
15 | GGUGCGUAUGUGAGGAUAUGCUGGUCCUUGGAUCAGCAGAAGGCACAUGAGGAUCACCCAUGUGGUGUCGUACC | 357 nM | 23.5 nM | – | –
16 | GGUGCGUAUGUGAGGAUAUGCUGGUCCUUGGCUCGGCAGAAGGCACAUGAGGAUCACCCAUGUGGUGUCGUACA | 112 nM | 50.9 nM | – | –
17 | GGUGCGUAUGUGAGGAUAUGCUGGUCCUUGGCUCGGCAGAAGGCACAUGAGGAUCACCCAUGUGGUGUCGUACU | 130 nM | 46 nM | – | –
18 | GGUGCGUUUGUGAGGAUAUGCUGGUCCUUGGAUCCGCAGAAGGCACAUGAGGAUCACCCAUGUGGUGUCGUACC | 289 nM | 40.3 nM | – | –
19 | GGUGCGUUUGUGAGGAUAUGCUGGUCCUUGGUUCAGCAGAAGGCACAUGAGGAUCACCCAUGUGGUGUCGUACC | 240 nM | 28 nM | – | –
20 | GGUGGACAUGAGGAUCACCCAUGUGAGGAUAUCGGCCGGCUAGUGGCGGCUGGCUUCACGAGAAGGCGCAUAGU | 85.8 nM | 107 nM | – | –
21 | GGUGGACAUGAGGAUCACCCAUGUGAGGAUAUCGGCUAUCUUCUCGCUGUCGGUUGCUCGAGAAGGCACAUUGU | 70.6 nM | 86.7 nM | – | –
22 | GGUGGCGUGAUAACGCUAGAUAUAACAUGAGGAUCACCCAUGUAGGAUAUCCCGCCGAGAGGGCGGGAGAAGGACAACCAAUGG | 40.9 nM | 34 nM | – | –
23 | GGUGGCUUCACAGGAUAUCCCGAGCCAAACAUGAGGAUCACCCAUGUGCUGGUAUUAAAAUUUGCGGAGAAGGGUGGUUCACGU | – | – | 154 nM | 74.1 nM

From the EternaBench riboswitch data
